Measurements as given in ChEMBL document CHEMBL1143237, “Sulfonamide-1,2,4-triazole derivatives as antifungal and antibacterial agents: synthesis, biological evaluation, lipophilicity, and conformational studies” (Bioorg Med Chem, 2008).
≈ marks a conversion by molar mass, not a printed value.

Legend:
[1] = Partition coefficient, log P of the compound; assay type: physicochemical; settings: octanol/water
Summary of the method: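 Calculated, not measured: AlogP, IAlogP, ClogP, Cosmo logP, mlogP, Kowwin and XlogP were computed and averaged.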

[2] = system: Enterobacter cloacae; test: Antibacterial activity against Enterobacter cloacae after 24 hrs by microdilution test; assay type: functional
Summary of the method: (§1)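 Broth microdilution in LB medium in 96-well plates. Inoculum 1.0 × 10⁴ CFU per well, from a suspension set to 1.0 × 10⁵ CFU/ml in sterile saline. Compounds at […] µg/ml. Incubation 24 h at 28 °C. MIC is the lowest concentration with no visible growth under a binocular microscope. MBC by subculturing 2 µl into fresh broth for a further 72 h. OD540 read against blank. DMSO negative control.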

[3] = system: Salmonella enteritidis; test: Antibacterial activity against Salmonella enteritidis ATCC 13076 after 24 hrs by microdilution test; assay type: functional, Salmonella enterica subsp. enterica serovar Enteritidis; settings: Salmonella enterica, ATCC 13076, 24 h; summary of the method: as §1
[4] = system: Salmonella typhimurium; test: Antibacterial activity against Salmonella Typhimurium ATCC 13311 after 24 hrs by microdilution test; assay type: functional, Salmonella enterica subsp. enterica serovar Typhimurium; settings: Salmonella enterica, ATCC 13311, 24 h; summary of the method: as §1
[5] = system: Staphylococcus epidermidis; test: Antibacterial activity against Staphylococcus epidermidis ATCC 12228 after 24 hrs by microdilution test; assay type: functional; settings: ATCC 12228, 24 h; summary of the method: as §1
[6] = system: Micrococcus luteus; test: Antibacterial activity against Micrococcus flavus ATCC 10240 after 24 hrs by microdilution test; assay type: functional; settings: ATCC 10240, 24 h; summary of the method: as §1
[7] = system: Escherichia coli; test: Antibacterial activity against Escherichia coli ATCC 35210 after 24 hrs by microdilution test; assay type: functional; settings: ATCC 35210, 24 h; summary of the method: as §1
[8] = system: Aspergillus flavus; test: Antifungal activity against Aspergillus flavus ATCC 9643 after 72 hrs by microdilution test; assay type: functional; settings: ATCC 9643, 72 h
Summary of the method: (§2)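 Modified microdilution in malt broth. Spores were washed from malt agar with sterile 0.85% saline containing 0.1% Tween 80 and adjusted to about 1.0 × 10⁵ per well. Compounds were dissolved in DMSO and tested at […] µg/ml. Incubation 72 h at 28 °C. MIC is the lowest concentration with no visible growth under a binocular microscope. MFC by 2 µl subculture and a further 72 h at 28 °C.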

[9] = system: Trichoderma viride; test: Antifungal activity against Trichoderma viride IAM 5061 after 72 hrs by microdilution test; assay type: functional; summary of the method: as §2
[10] = system: Talaromyces funiculosus; test: Antifungal activity against Penicillium funiculosum ATCC 36839 after 72 hrs by microdilution test; assay type: functional; settings: ATCC 36839, 72 h; summary of the method: as §2
[11] = system: Aspergillus versicolor; test: Antifungal activity against Aspergillus versicolor ATCC 11730 after 72 hrs by microdilution test; assay type: functional; settings: ATCC 11730, 72 h; summary of the method: as §2
[12] = system: Aspergillus ochraceus; test: Antifungal activity against Aspergillus ochraceus ATCC 12066 after 72 hrs by microdilution test; assay type: functional; settings: ATCC 12066, 72 h; summary of the method: as §2
[13] = system: Aspergillus niger; test: Antifungal activity against Aspergillus niger ATCC 6275 after 72 hrs by microdilution test; assay type: functional; settings: ATCC 6275, 72 h; summary of the method: as §2
[14] = system: Bacillus cereus; test: Antibacterial activity against Bacillus cereus ATCC 10907 after 24 hrs by microdilution test; settings: ATCC 10907, 24 h

| Structure (SMILES) | logP [1] | MBC [2] [µg/mL] | MIC [2] [µg/mL] | MBC [3] [µg/mL] | MIC [3] [µg/mL] | MBC [4] [µg/mL] | MIC [4] [µg/mL] | MBC [5] [µg/mL] | MIC [5] [µg/mL] | MBC [6] [µg/mL] | MIC [6] [µg/mL] | MBC [7] [µg/mL] | MIC [7] [µg/mL] | MFC [8] [µg/mL] | MIC [8] [µg/mL] | MFC [9] [µg/mL] | MIC [9] [µg/mL] | MFC [10] [µg/mL] | MIC [10] [µg/mL] | MFC [11] [µg/mL] | also measured |
| --- | --- | --- | --- | --- | --- | --- | --- | --- | --- | --- | --- | --- | --- | --- | --- | --- | --- | --- | --- | --- | --- |
| COc1cc(Cc2n[nH]c(=S)n2-c2ccc(Cl)cc2)c(S(=O)(=O)N(C)C)cc1OC | 2.4 | 100 (≈ 213 µM) | 100 (≈ 213 µM) | 150 (≈ 320 µM) | 150 (≈ 320 µM) | 150 (≈ 320 µM) | 150 (≈ 320 µM) | 150 (≈ 320 µM) | 150 (≈ 320 µM) | 150 (≈ 320 µM) | 150 (≈ 320 µM) | 150 (≈ 320 µM) | 100 (≈ 213 µM) | 100 (≈ 213 µM) | 50 (≈ 107 µM) | 100 (≈ 213 µM) | 50 (≈ 107 µM) | 100 (≈ 213 µM) | 100 (≈ 213 µM) | 150 (≈ 320 µM) | MIC [11]: 100 µg/mL (≈ 213 µM); MFC [12]: 150 µg/mL (≈ 320 µM); MIC [12]: 100 µg/mL (≈ 213 µM); MFC [13]: 150 µg/mL (≈ 320 µM); MIC [13]: 100 µg/mL (≈ 213 µM); MBC [14]: 150 µg/mL (≈ 320 µM); MIC [14]: 150 µg/mL (≈ 320 µM) |
| CCN(CC)S(=O)(=O)c1cc(OC)c(OC)cc1Cc1n[nH]c(=S)n1-c1ccccc1 | 2.48 | 100 (≈ 216 µM) | 100 (≈ 216 µM) | 150 (≈ 324 µM) | 150 (≈ 324 µM) | 150 (≈ 324 µM) | 150 (≈ 324 µM) | 150 (≈ 324 µM) | 150 (≈ 324 µM) | 150 (≈ 324 µM) | 150 (≈ 324 µM) | 150 (≈ 324 µM) | 100 (≈ 216 µM) | 150 (≈ 324 µM) | 100 (≈ 216 µM) | 100 (≈ 216 µM) | 50 (≈ 108 µM) | 150 (≈ 324 µM) | 100 (≈ 216 µM) | 150 (≈ 324 µM) | MIC [11]: 100 µg/mL (≈ 216 µM); MFC [12]: 150 µg/mL (≈ 324 µM); MIC [12]: 100 µg/mL (≈ 216 µM); MFC [13]: 150 µg/mL (≈ 324 µM); MIC [13]: 100 µg/mL (≈ 216 µM); MBC [14]: 150 µg/mL (≈ 324 µM); MIC [14]: 150 µg/mL (≈ 324 µM) |
| COc1cc(Cc2n[nH]c(=S)n2-c2ccccc2)c(S(=O)(=O)N2CCCCC2)cc1OC | 2.63 | 100 (≈ 211 µM) | 100 (≈ 211 µM) | 150 (≈ 316 µM) | 150 (≈ 316 µM) | 150 (≈ 316 µM) | 100 (≈ 211 µM) | 150 (≈ 316 µM) | 150 (≈ 316 µM) | 150 (≈ 316 µM) | 150 (≈ 316 µM) | 150 (≈ 316 µM) | 100 (≈ 211 µM) | 150 (≈ 316 µM) | 100 (≈ 211 µM) | 150 (≈ 316 µM) | 100 (≈ 211 µM) | 150 (≈ 316 µM) | 100 (≈ 211 µM) | 150 (≈ 316 µM) | MIC [11]: 100 µg/mL (≈ 211 µM); MFC [12]: 150 µg/mL (≈ 316 µM); MIC [12]: 100 µg/mL (≈ 211 µM); MFC [13]: 150 µg/mL (≈ 316 µM); MIC [13]: 100 µg/mL (≈ 211 µM); MBC [14]: 150 µg/mL (≈ 316 µM); MIC [14]: 150 µg/mL (≈ 316 µM) |
| CCN(CC)S(=O)(=O)c1cc(OC)c(OC)cc1Cc1n[nH]c(=S)n1-c1ccc(Cl)cc1 | 3.15 | 100 (≈ 201 µM) | 100 (≈ 201 µM) | 150 (≈ 302 µM) | 150 (≈ 302 µM) | 150 (≈ 302 µM) | 150 (≈ 302 µM) | 150 (≈ 302 µM) | 150 (≈ 302 µM) | 150 (≈ 302 µM) | 150 (≈ 302 µM) | 150 (≈ 302 µM) | 100 (≈ 201 µM) | 150 (≈ 302 µM) | 100 (≈ 201 µM) | 100 (≈ 201 µM) | 50 (≈ 101 µM) | 150 (≈ 302 µM) | 100 (≈ 201 µM) | 150 (≈ 302 µM) | MIC [11]: 100 µg/mL (≈ 201 µM); MFC [12]: 150 µg/mL (≈ 302 µM); MIC [12]: 100 µg/mL (≈ 201 µM); MFC [13]: 150 µg/mL (≈ 302 µM); MIC [13]: 100 µg/mL (≈ 201 µM); MBC [14]: 150 µg/mL (≈ 302 µM); MIC [14]: 150 µg/mL (≈ 302 µM) |
